In ChEMBL document CHEMBL1151428, “Capability of 11 antipneumococcal antibiotics to select for resistance by multistep and single-step methodologies” (2007):
Converted amounts (≈) assume the structure as drawn.

What was measured:
Format in all cases: functional
Streptococcus pneumoniae [1] = assay: Antimicrobial activity against drug-resistant Streptococcus pneumoniae isolate 24 after 50 passages with moxifloxacin measured after 10 antibiotic-free subculture by multi-step resistance selection technique
Procedure, shortened: (§1)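 Mutants selected by daily broth passage in subinhibitory drug in cation-adjusted Mueller-Hinton broth with 5% lysed horse blood. Stability was tested by 10 daily passages on blood agar without antibiotic, then macrodilution MIC.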

Streptococcus pneumoniae [2] = assay: Antimicrobial activity against drug-resistant Streptococcus pneumoniae isolate 24 after 14 passages with Telithromycin measured after 10 antibiotic-free subculture by multi-step resistance selection technique; procedure, shortened: as §1
Streptococcus pneumoniae [3] = assay: Antimicrobial activity against drug-resistant Streptococcus pneumoniae isolate 1635 after 49 passages with clarithromycin measured after 10 antibiotic-free subculture by multi-step resistance selection technique
Streptococcus pneumoniae [4] = assay: Antimicrobial activity against drug-resistant Streptococcus pneumoniae isolate 1635 after 14 passages with azithromycin measured after 10 antibiotic-free subculture by multi-step resistance selection technique; procedure, shortened: as §1
Streptococcus pneumoniae [5] = assay: Antimicrobial activity against drug-resistant Streptococcus pneumoniae isolate 1635 after 50 passages by multi-step resistance selection technique
Procedure, shortened: (§2)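 Daily serial passage in subinhibitory drug levels in 1 ml cation-adjusted Mueller-Hinton broth with 5% lysed horse blood; fresh broth for tigecycline. Each day, 10 μl were taken from the tube one to two dilutions below the MIC whose turbidity matched the growth control, and used to set the next MIC. MIC by macrodilution.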

Streptococcus pneumoniae [6] = assay: Antimicrobial activity against drug-resistant Streptococcus pneumoniae isolate 1635 by NCCLS M7-A7 method
Streptococcus pneumoniae [7] = assay: Antimicrobial activity against drug-resistant Streptococcus pneumoniae isolate 3243 after 41 passages with clarithromycin measured after 10 antibiotic-free subculture by multi-step resistance selection technique
Streptococcus pneumoniae [8] = assay: Antimicrobial activity against drug-resistant Streptococcus pneumoniae isolate 3243 after 33 passages with azithromycin measured after 10 antibiotic-free subculture by multi-step resistance selection technique; procedure, shortened: as §1
Streptococcus pneumoniae [9] = assay: Antimicrobial activity against drug-resistant Streptococcus pneumoniae isolate 3243 after 29 passages with Telithromycin measured after 10 antibiotic-free subculture by multi-step resistance selection technique; procedure, shortened: as §1
Streptococcus pneumoniae [10] = assay: Antimicrobial activity against drug-resistant Streptococcus pneumoniae isolate 3676 after 50 passages with moxifloxacin measured after 10 antibiotic-free subculture by multi-step resistance selection technique
Streptococcus pneumoniae [11] = assay: Antimicrobial activity against drug-resistant Streptococcus pneumoniae isolate 3274 after 48 passages with Telithromycin measured after 10 antibiotic-free subculture by multi-step resistance selection technique; procedure, shortened: as §1
Streptococcus pneumoniae [12] = assay: Antimicrobial activity against drug-resistant Streptococcus pneumoniae isolate 2527 after 14 passages with gemifloxacin measured after 10 antibiotic-free subculture by multi-step resistance selection technique; procedure, shortened: as §1
Streptococcus pneumoniae [13] = assay: Antimicrobial activity against drug-resistant Streptococcus pneumoniae isolate 2527 after 20 passages with azithromycin measured after 10 antibiotic-free subculture by multi-step resistance selection technique; procedure, shortened: as §1
Streptococcus pneumoniae [14] = assay: Antimicrobial activity against drug-resistant Streptococcus pneumoniae isolate 2527 by NCCLS M7-A7 method
Streptococcus pneumoniae [15] = assay: Antimicrobial activity against drug-resistant Streptococcus pneumoniae isolate 2527 after 50 passages by multi-step resistance selection technique
Procedure, shortened: (§3)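 Daily serial passage in subinhibitory drug levels in 1 ml cation-adjusted Mueller-Hinton broth with 5% lysed horse blood; fresh broth for tigecycline. Each day, 10 μl were taken from the tube one to two dilutions below the MIC whose turbidity matched the growth control, and used to set the next MIC. […] MIC by macrodilution.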

Streptococcus pneumoniae [16] = assay: Antimicrobial activity against drug-resistant Streptococcus pneumoniae isolate 3665 by NCCLS M7-A7 method
Streptococcus pneumoniae [17] = assay: Antimicrobial activity against drug-resistant Streptococcus pneumoniae isolate 1077 after 49 passages with clindamycin measured after 10 antibiotic-free subculture by multi-step resistance selection technique
Streptococcus pneumoniae [18] = assay: Antimicrobial activity against drug-resistant Streptococcus pneumoniae isolate 1077 after 29 passages with azithromycin measured after 10 antibiotic-free subculture by multi-step resistance selection technique; procedure, shortened: as §1
Streptococcus pneumoniae [19] = assay: Antimicrobial activity against drug-resistant Streptococcus pneumoniae isolate 1077 after 50 passages by multi-step resistance selection technique; procedure, shortened: as §2
Streptococcus pneumoniae [20] = assay: Antimicrobial activity against drug-resistant Streptococcus pneumoniae isolate 1077 by NCCLS M7-A7 method
Streptococcus pneumoniae [21] = assay: Antimicrobial activity against drug-resistant Streptococcus pneumoniae isolate 1076 after 35 passages with moxifloxacin measured after 10 antibiotic-free subculture by multi-step resistance selection technique; procedure, shortened: as §1
Streptococcus pneumoniae [22] = assay: Antimicrobial activity against drug-resistant Streptococcus pneumoniae isolate 1076 by NCCLS M7-A7 method
Streptococcus pneumoniae [23] = assay: Antimicrobial activity against drug-resistant Streptococcus pneumoniae isolate 1076 after 50 passages by multi-step resistance selection technique; procedure, shortened: as §3
Streptococcus pneumoniae [24] = assay: Antimicrobial activity against drug-resistant Streptococcus pneumoniae isolate 3009 after 19 passages with moxifloxacin measured after 10 antibiotic-free subculture by multi-step resistance selection technique; procedure, shortened: as §1
Streptococcus pneumoniae [25] = assay: Antimicrobial activity against drug-resistant Streptococcus pneumoniae isolate 3009 after 18 passages with levofloxacin measured after 10 antibiotic-free subculture by multi-step resistance selection technique; procedure, shortened: as §1
Streptococcus pneumoniae [26] = assay: Antimicrobial activity against drug-resistant Streptococcus pneumoniae isolate 3009 after 21 passages with gemifloxacin measured after 10 antibiotic-free subculture by multi-step resistance selection technique; procedure, shortened: as §1
Streptococcus pneumoniae [27] = assay: Antimicrobial activity against drug-resistant Streptococcus pneumoniae isolate 3009 after 25 passages with clarithromycin measured after 10 antibiotic-free subculture by multi-step resistance selection technique
Streptococcus pneumoniae [28] = assay: Antimicrobial activity against drug-resistant Streptococcus pneumoniae isolate 3009 after 50 passages by multi-step resistance selection technique; procedure, shortened: as §3
Streptococcus pneumoniae [29] = assay: Antimicrobial activity against drug-resistant Streptococcus pneumoniae isolate 1635 after 14 passages with clindamycin measured after 10 antibiotic-free subculture by multi-step resistance selection technique
Streptococcus pneumoniae [30] = assay: Antimicrobial activity against drug-resistant Streptococcus pneumoniae isolate 37 by NCCLS M7-A7 method
Streptococcus pneumoniae [31] = assay: Antimicrobial activity against drug-resistant Streptococcus pneumoniae isolate 37 after 50 passages by multi-step resistance selection technique
Procedure, shortened: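 Daily serial passage in broth at subinhibitory drug levels: 1 ml cation-adjusted Mueller-Hinton broth with 5% lysed horse blood; fresh broth for tigecycline. Each day 10 μl inoculum taken from the tube one to two dilutions below MIC matching growth-control turbidity, used to set next MIC.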

Streptococcus pneumoniae [32] = assay: Antimicrobial activity against drug-resistant Streptococcus pneumoniae isolate 37 after 14 passages with Telithromycin measured after 10 antibiotic-free subculture by multi-step resistance selection technique
Streptococcus pneumoniae [33] = assay: Antimicrobial activity against drug-resistant Streptococcus pneumoniae isolate 3413 after 30 passages with Telithromycin measured after 10 antibiotic-free subculture by multi-step resistance selection technique; procedure, shortened: as §1
Streptococcus pneumoniae [34] = assay: Antimicrobial activity against drug-resistant Streptococcus pneumoniae isolate 3676 after 44 passages with clarithromycin measured after 10 antibiotic-free subculture by multi-step resistance selection technique
Streptococcus pneumoniae [35] = assay: Antimicrobial activity against drug-resistant Streptococcus pneumoniae isolate 3676 after 50 passages by multi-step resistance selection technique
Procedure, shortened: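 Daily serial passage in broth at subinhibitory drug levels: 1 ml cation-adjusted Mueller-Hinton broth with 5% lysed horse blood; fresh broth for tigecycline. Each day 10 μl inoculum taken from the tube one to two dilutions below MIC matching growth-control turbidity, used to set next MIC. Continued until ≥8-fold MIC rise, minimum 14, maximum 50 passages; MIC read by macrodilution.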

Streptococcus pneumoniae [36] = assay: Antimicrobial activity against drug-resistant Streptococcus pneumoniae isolate 3665 after 38 passages with moxifloxacin measured after 10 antibiotic-free subculture by multi-step resistance selection technique
Streptococcus pneumoniae [37] = assay: Antimicrobial activity against drug-resistant Streptococcus pneumoniae isolate 3665 after 26 passages with clarithromycin measured after 10 antibiotic-free subculture by multi-step resistance selection technique

Structure (SMILES) | MIC (Streptococcus pneumoniae [1]) | MIC (Streptococcus pneumoniae [2]) | MIC (Streptococcus pneumoniae [3]) | MIC (Streptococcus pneumoniae [4]) | MIC (Streptococcus pneumoniae [5]) | MIC (Streptococcus pneumoniae [6]) | MIC (Streptococcus pneumoniae [7]) | MIC (Streptococcus pneumoniae [8]) | MIC (Streptococcus pneumoniae [9]) | MIC (Streptococcus pneumoniae [10]) | MIC (Streptococcus pneumoniae [11]) | MIC (Streptococcus pneumoniae [12]) | MIC (Streptococcus pneumoniae [13]) | MIC (Streptococcus pneumoniae [14]) | MIC (Streptococcus pneumoniae [16]) | MIC (Streptococcus pneumoniae [17]) | MIC (Streptococcus pneumoniae [18]) | MIC (Streptococcus pneumoniae [19]) | MIC (Streptococcus pneumoniae [20]) | MIC (Streptococcus pneumoniae [21]) | other results
CO/N=C(\C(=O)N[C@@H]1C(=O)N2C(C(=O)O)=C(CSc3nc(=O)c(O)nn3C)CS[C@H]12)c1csc(N)n1 [CEFTRIAXONE] | 1 µg/mL (≈ 1.8 µM) | 2 µg/mL (≈ 3.61 µM) | 0.016 µg/mL (≈ 0.0289 µM) | 0.016 µg/mL (≈ 0.0289 µM) | 0.03 µg/mL (≈ 0.0541 µM) | 0.016 µg/mL (≈ 0.0289 µM) | 0.125 µg/mL (≈ 0.225 µM) | 0.125 µg/mL (≈ 0.225 µM) | 0.125 µg/mL (≈ 0.225 µM) | 0.03 µg/mL (≈ 0.0541 µM) | 0.125 µg/mL (≈ 0.225 µM) | 1 µg/mL (≈ 1.8 µM) | 2 µg/mL (≈ 3.61 µM) | 2 µg/mL (≈ 3.61 µM) | 0.06 µg/mL (≈ 0.108 µM) | 0.016 µg/mL (≈ 0.0289 µM) | 0.03 µg/mL (≈ 0.0541 µM) | 0.016 µg/mL (≈ 0.0289 µM) | 0.016 µg/mL (≈ 0.0289 µM) | 0.016 µg/mL (≈ 0.0289 µM) | MIC (Streptococcus pneumoniae [15]): 8 µg/mL (≈ 14.4 µM); MIC (Streptococcus pneumoniae [22]): 0.016 µg/mL (≈ 0.0289 µM); MIC (Streptococcus pneumoniae [23]): 0.016 µg/mL (≈ 0.0289 µM); MIC (Streptococcus pneumoniae [24]): 0.03 µg/mL (≈ 0.0541 µM); MIC (Streptococcus pneumoniae [25]): 0.016 µg/mL (≈ 0.0289 µM); MIC (Streptococcus pneumoniae [26]): 0.03 µg/mL (≈ 0.0541 µM); MIC (Streptococcus pneumoniae [27]): 0.016 µg/mL (≈ 0.0289 µM); MIC (Streptococcus pneumoniae [28]): 0.03 µg/mL (≈ 0.0541 µM); MIC (Streptococcus pneumoniae [29]): 0.016 µg/mL (≈ 0.0289 µM); MIC (Streptococcus pneumoniae [30]): 2 µg/mL (≈ 3.61 µM); MIC (Streptococcus pneumoniae [31]): 1 µg/mL (≈ 1.8 µM); MIC (Streptococcus pneumoniae [32]): 2 µg/mL (≈ 3.61 µM); MIC (Streptococcus pneumoniae [33]): 2 µg/mL (≈ 3.61 µM); MIC (Streptococcus pneumoniae [34]): 0.03 µg/mL (≈ 0.0541 µM); MIC (Streptococcus pneumoniae [35]): 0.06 µg/mL (≈ 0.108 µM); MIC (Streptococcus pneumoniae [36]): 0.06 µg/mL (≈ 0.108 µM); MIC (Streptococcus pneumoniae [37]): 0.03 µg/mL (≈ 0.0541 µM)
CO/N=C1\CN(c2nc3c(cc2F)c(=O)c(C(=O)O)cn3C2CC2)CC1CN (configuration not stated) [GEMIFLOXACIN] | 0.5 µg/mL (≈ 1.28 µM) | 0.016 µg/mL (≈ 0.0411 µM) | 0.03 µg/mL (≈ 0.077 µM) | 0.03 µg/mL (≈ 0.077 µM) | 0.06 µg/mL (≈ 0.154 µM) | 0.016 µg/mL (≈ 0.0411 µM) | 0.03 µg/mL (≈ 0.077 µM) | 0.03 µg/mL (≈ 0.077 µM) | 0.03 µg/mL (≈ 0.077 µM) | 1 µg/mL (≈ 2.57 µM) | 0.03 µg/mL (≈ 0.077 µM) | 2 µg/mL (≈ 5.14 µM) | 0.25 µg/mL (≈ 0.642 µM) | 0.25 µg/mL (≈ 0.642 µM) | 0.016 µg/mL (≈ 0.0411 µM) | 0.25 µg/mL (≈ 0.642 µM) | 0.25 µg/mL (≈ 0.642 µM) | 1 µg/mL (≈ 2.57 µM) | 0.25 µg/mL (≈ 0.642 µM) | 0.5 µg/mL (≈ 1.28 µM) | MIC (Streptococcus pneumoniae [22]): 0.25 µg/mL (≈ 0.642 µM); MIC (Streptococcus pneumoniae [23]): 0.5 µg/mL (≈ 1.28 µM); MIC (Streptococcus pneumoniae [24]): 0.125 µg/mL (≈ 0.321 µM); MIC (Streptococcus pneumoniae [25]): 1 µg/mL (≈ 2.57 µM); MIC (Streptococcus pneumoniae [26]): 2 µg/mL (≈ 5.14 µM); MIC (Streptococcus pneumoniae [27]): 0.03 µg/mL (≈ 0.077 µM); MIC (Streptococcus pneumoniae [29]): 0.03 µg/mL (≈ 0.077 µM); MIC (Streptococcus pneumoniae [30]): 0.016 µg/mL (≈ 0.0411 µM); MIC (Streptococcus pneumoniae [31]): 0.016 µg/mL (≈ 0.0411 µM); MIC (Streptococcus pneumoniae [32]): 0.03 µg/mL (≈ 0.077 µM); MIC (Streptococcus pneumoniae [33]): 0.03 µg/mL (≈ 0.077 µM); MIC (Streptococcus pneumoniae [34]): 0.03 µg/mL (≈ 0.077 µM); MIC (Streptococcus pneumoniae [35]): 0.03 µg/mL (≈ 0.077 µM); MIC (Streptococcus pneumoniae [36]): 0.125 µg/mL (≈ 0.321 µM); MIC (Streptococcus pneumoniae [37]): 0.03 µg/mL (≈ 0.077 µM)
